According to ChEMBL document CHEMBL1148329, “Synthesis and structure-activity studies on N-[5-(1H-imidazol-4-yl)-5,6,7,8-tetrahydro-1-naphthalenyl]methanesulfonamide, an imidazole-containing alpha(1A)-adrenoceptor agonist” (J Med Chem, 2004):
Activity calls are given as the source filed them. The rule behind the calls is not given here.

Assays:
[1] = molecular target: Alpha adrenergic receptor 1A and 1B (Rattus norvegicus) (UniProt P15823+P43140); assay: Selectivity is ratio of pKi (binding affinity) of alpha-1B receptor to that of alpha-1A receptor.; type: protein assay
Chain of Alpha adrenergic receptor 1A and 1B (Rattus norvegicus) (P15823 whole entry, looked up, one chain of several): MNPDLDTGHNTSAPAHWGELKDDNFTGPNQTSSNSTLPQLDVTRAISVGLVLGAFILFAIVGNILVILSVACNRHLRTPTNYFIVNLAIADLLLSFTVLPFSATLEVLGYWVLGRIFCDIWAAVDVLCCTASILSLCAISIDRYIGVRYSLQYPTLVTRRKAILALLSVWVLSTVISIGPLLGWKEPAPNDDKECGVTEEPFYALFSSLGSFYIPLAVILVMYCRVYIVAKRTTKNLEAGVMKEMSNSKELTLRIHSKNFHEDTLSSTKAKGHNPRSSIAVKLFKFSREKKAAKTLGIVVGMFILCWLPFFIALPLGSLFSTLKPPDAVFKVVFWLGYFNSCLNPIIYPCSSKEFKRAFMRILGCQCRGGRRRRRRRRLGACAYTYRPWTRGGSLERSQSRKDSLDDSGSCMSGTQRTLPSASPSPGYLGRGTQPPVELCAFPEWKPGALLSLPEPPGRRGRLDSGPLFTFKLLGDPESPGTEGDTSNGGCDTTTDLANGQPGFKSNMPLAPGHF

[2] = molecular target: T1, Alpha-1A adrenergic receptor (Bos taurus, UniProt P18130); assay: In vitro binding affinity towards alpha-1A adrenergic receptor of bovine clone in radioligand binding assay
T1 sequence (P18130 whole entry): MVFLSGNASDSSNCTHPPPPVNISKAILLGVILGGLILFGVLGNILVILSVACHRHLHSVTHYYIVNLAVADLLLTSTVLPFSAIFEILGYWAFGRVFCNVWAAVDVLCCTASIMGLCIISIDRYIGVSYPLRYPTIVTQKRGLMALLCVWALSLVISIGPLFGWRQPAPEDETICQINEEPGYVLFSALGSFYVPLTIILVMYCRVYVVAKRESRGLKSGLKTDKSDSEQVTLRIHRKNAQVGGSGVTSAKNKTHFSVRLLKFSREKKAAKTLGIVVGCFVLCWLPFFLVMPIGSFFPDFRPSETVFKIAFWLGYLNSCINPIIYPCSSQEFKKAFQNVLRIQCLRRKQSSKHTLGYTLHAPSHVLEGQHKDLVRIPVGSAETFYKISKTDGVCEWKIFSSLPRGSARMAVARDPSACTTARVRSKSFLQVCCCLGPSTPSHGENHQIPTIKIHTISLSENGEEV

[3] = molecular target: T2, Alpha-2A adrenergic receptor (Homo sapiens, UniProt P08913); assay: In vitro binding affinity towards alpha-2A adrenergic receptor of human clone in radioligand binding assay
T2 sequence (P08913 whole entry): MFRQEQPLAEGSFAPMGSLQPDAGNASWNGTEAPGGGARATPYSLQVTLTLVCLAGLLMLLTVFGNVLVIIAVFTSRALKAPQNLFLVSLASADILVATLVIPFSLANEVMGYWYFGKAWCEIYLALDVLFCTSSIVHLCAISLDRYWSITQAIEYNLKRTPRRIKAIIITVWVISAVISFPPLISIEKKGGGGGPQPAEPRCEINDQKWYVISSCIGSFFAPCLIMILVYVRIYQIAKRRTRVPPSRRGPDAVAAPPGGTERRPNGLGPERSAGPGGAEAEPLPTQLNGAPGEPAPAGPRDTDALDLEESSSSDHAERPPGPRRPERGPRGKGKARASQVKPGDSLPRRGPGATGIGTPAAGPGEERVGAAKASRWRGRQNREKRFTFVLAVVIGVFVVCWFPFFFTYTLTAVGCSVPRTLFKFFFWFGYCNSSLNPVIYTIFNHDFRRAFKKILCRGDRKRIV

[4] = molecular target: T3, Alpha-2B adrenergic receptor (Rattus norvegicus, UniProt P19328); assay: In vitro binding affinity towards alpha-2B adrenergic receptor of rat neonatal lung in radioligand binding assay
T3 sequence (P19328 whole entry): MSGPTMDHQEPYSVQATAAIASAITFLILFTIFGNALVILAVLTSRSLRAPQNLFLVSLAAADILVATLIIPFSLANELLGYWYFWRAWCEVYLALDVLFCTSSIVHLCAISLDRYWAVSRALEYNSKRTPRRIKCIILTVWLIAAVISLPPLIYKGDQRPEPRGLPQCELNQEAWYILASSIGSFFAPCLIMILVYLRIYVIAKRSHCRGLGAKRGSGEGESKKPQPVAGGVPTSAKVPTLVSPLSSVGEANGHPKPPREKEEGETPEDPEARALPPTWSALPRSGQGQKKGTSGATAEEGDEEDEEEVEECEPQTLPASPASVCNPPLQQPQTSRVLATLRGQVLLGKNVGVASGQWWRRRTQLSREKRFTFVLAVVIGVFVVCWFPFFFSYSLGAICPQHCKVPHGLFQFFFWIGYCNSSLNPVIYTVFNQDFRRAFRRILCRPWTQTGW

[5] = molecular target: Alpha adrenergic receptor 1A and 1D (Rattus norvegicus) (UniProt P23944+P43140); assay: Selectivity is ratio of pKi (binding affinity) of Alpha-1D to that of alpha1A; type: protein assay
[6] = molecular target: T4, Alpha-1B adrenergic receptor (Mesocricetus auratus, UniProt P18841); assay: In vitro binding affinity towards alpha-1B adrenergic receptor of hamster clone in radioligand binding assay; type: single protein
T4 sequence (P18841 whole entry): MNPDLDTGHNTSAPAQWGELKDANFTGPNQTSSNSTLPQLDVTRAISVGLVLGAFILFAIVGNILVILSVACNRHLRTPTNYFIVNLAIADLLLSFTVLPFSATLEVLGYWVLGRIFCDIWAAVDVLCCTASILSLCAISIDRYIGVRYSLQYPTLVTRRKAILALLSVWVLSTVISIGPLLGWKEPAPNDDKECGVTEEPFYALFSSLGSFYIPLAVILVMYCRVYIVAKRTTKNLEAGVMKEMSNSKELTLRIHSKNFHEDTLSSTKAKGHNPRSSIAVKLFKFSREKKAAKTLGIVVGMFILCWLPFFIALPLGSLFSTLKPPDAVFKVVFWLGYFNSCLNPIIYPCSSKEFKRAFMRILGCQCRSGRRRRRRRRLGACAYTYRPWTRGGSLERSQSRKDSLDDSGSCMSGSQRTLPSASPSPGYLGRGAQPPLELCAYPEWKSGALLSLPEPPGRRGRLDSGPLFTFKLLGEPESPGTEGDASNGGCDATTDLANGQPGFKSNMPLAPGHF
In short: (§1)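 Radioligand binding at α1 subtypes: α1A from rat submaxillary gland, α1B hamster clone, α1D rat clone. Run essentially per an earlier method.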

Rattus norvegicus = species on record: Rattus norvegicus; assay: Relative affinities for alpha2B and alpha1A receptors
[7] = Relative affinities for alpha-2a and alpha-1A receptors
[8] = molecular target: T5, Alpha-1D adrenergic receptor (Rattus norvegicus, UniProt P23944); assay: In vitro binding affinity towards alpha-1D adrenergic receptor of rat clone in radioligand binding assay; in short: as §1
T5 sequence (P23944 whole entry): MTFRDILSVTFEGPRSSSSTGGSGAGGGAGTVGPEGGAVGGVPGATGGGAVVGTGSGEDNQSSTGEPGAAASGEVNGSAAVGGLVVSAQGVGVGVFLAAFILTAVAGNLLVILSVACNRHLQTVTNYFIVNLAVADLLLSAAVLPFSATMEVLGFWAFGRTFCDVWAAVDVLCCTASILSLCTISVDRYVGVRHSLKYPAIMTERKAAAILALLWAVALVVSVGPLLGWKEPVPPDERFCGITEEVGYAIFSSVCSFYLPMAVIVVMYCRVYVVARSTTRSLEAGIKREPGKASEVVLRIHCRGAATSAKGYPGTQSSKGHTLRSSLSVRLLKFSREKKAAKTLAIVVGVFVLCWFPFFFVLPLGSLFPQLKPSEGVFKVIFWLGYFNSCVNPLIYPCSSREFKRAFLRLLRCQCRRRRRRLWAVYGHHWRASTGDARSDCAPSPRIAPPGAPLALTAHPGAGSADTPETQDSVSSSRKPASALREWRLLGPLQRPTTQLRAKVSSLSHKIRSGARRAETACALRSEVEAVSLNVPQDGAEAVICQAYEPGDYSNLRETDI

[9] = molecular target: T6, Alpha-1A adrenergic receptor (Rattus norvegicus, UniProt P43140); assay: In vitro binding affinity towards alpha-1A adrenergic receptor of rat submaxillary gland in radioligand binding assay; in short: as §1
T6 sequence (P43140 whole entry): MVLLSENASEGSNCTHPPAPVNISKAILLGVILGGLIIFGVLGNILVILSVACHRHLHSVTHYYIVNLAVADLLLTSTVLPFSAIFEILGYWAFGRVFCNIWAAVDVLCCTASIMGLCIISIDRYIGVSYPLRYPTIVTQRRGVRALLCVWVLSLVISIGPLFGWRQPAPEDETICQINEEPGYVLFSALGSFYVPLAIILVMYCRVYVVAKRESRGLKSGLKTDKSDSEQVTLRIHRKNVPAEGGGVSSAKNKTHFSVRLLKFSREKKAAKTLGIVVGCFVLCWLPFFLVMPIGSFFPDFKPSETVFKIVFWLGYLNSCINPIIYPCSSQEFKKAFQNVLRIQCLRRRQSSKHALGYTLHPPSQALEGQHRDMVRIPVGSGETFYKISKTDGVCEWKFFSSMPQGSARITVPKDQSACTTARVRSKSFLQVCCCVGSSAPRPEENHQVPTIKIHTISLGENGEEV

[10] = molecular target: Alpha-1A adrenergic receptor (Oryctolagus cuniculus) (UniProt O02824); assay: Functional agonism of the compounds to constrict tissue containing the alpha-1A adrenergic receptor in rabbit urethra; Inactive
[11] = molecular target: T7, Alpha-1A adrenergic receptor (Oryctolagus cuniculus) (UniProt O02824); assay: Efficacy relative to phenylephrine (PE) to constrict tissue containing the alpha-1A adrenergic receptor in rabbit urethra; type: functional, tissue-based
T7 sequence (whole entry): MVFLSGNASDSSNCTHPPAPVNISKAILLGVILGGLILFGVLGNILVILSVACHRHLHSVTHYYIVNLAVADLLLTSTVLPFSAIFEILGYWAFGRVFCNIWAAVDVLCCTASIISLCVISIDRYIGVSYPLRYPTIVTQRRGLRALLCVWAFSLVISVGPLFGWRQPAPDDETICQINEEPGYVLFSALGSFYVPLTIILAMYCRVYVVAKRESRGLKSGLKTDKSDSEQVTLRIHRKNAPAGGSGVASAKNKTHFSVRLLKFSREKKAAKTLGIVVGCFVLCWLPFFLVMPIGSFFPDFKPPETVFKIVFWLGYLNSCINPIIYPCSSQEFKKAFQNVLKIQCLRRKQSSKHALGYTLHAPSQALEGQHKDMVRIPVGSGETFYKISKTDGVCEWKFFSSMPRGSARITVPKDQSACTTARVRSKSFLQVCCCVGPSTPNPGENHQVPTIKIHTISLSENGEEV
In short: (§2)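 α1-agonist dose–response curves in isolated tissue: rabbit urethra (α1A), rat spleen (α1B), rat aorta (α1D). Agonist potency and efficacy read from the concentration–response curves.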

[12] = molecular target: T8, Alpha-1D adrenergic receptor (Rattus norvegicus) (UniProt P23944); assay: Functional agonism of the compounds to constrict tissue containing the alpha-1D adrenergic receptor in rat aorta; type: tissue-based
T8 sequence (whole entry): T5 sequence (P23944 whole entry)
In short: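 Agonist dose–response curves were run on isolated tissue: rabbit urethra for α1A, rat spleen for α1B, and rat aorta for α1D.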

Canis familiaris [13] = assay: Uroselectivity was determined by measuring effective dose required for 5 mmHg increase of intraurethral pressure (IUP) in vivo in dog; type: functional, Canis lupus familiaris
In short: (§3)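 Dog model recording intraurethral pressure (IUP) and mean arterial pressure (MAP) simultaneously. Increasing iv doses given, maximal effect of each dose taken. Doses giving a 5 mmHg rise in IUP (ED Δ5) or 20 mmHg rise in MAP (ED Δ20) were calculated, in nmol/kg ± SEM, n ≥ 4 (2 or 3 where footnoted).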

[14] = molecular target: T8, Alpha-1D adrenergic receptor (Rattus norvegicus); assay: Efficacy relative to phenylephrine (PE) constrict tissue containing the alpha-1D adrenergic receptor in rat aorta; type: functional, tissue-based; in short: as §2
Canis familiaris [15] = assay: Uroselectivity was determined by measuring effective dose required for 20 mmHg increase of mean arterial pressure (MAP) in vivo in dog; type: functional, Canis lupus familiaris, Artery; in short: as §3

| Selectivity [1] | Ki [2] [nM] | Ki [3] [nM] | Ki [4] [nM] | Selectivity [5] | Ki [6] [nM] | Selectivity (Rattus norvegicus) | Selectivity [7] | Ki [8] [nM] | Ki [9] [nM] | pD2 [10] | Efficacy [11] [%] | pD2 [12] | Efficacy [14] [%] | SMILES | ED delta5 (Canis familiaris [13]) [nM/kg] | ED delta20 (Canis familiaris [15]) [nM/kg] |
| --- | --- | --- | --- | --- | --- | --- | --- | --- | --- | --- | --- | --- | --- | --- | --- | --- |
| 1 | 2040 | 22.9 | 22.4 | 0.2 | 1350 | 0.02 | 0.02 | 339 | – | – | – | – | – | CCS(=O)(=O)Nc1ccc2c(c1)C(c1c[nH]cn1)CCC2 (stereo not given) | – | – |
| > 20 | – | – | – | 2 | > 10000 | – | – | 1000 | 501 | inactive | – | – | – | CCS(=O)(=O)Nc1cccc(C2CCNC2)c1 (stereo not given) | – | – |
| – | – | 33.1 | 245 | – | 2950 | – | – | 1480 | – | – | 88 | 5.59 | 100 | CS(=O)(=O)Nc1c(O)ccc2c1CCCC2C1=NCCN1 (stereo not given) | 0.16 | 0.27 |
| > 10 | – | – | – | > 10 | > 10000 | – | – | > 10000 | 794 | inactive | – | – | – | CCS(=O)(=O)Nc1cccc2c1CCCC2CN (stereo not given) | – | – |
